Experimental data from different studies.
Each line is one published result; the experiments were not run side by side.
Target: Tyrosine-protein kinase Srms (SRMS, Homo sapiens, UniProt Q9H3Y6)

CNCc1ccccc1-c1csc([C@H](C)Nc2nc(C)nc3cc(OC)c(OC)cc23)c1  remaining binding (cell-free assay, competition with immobilised ligand; 1 µM): 88%
Cc1sc(C(=O)NC2COC2)cc1-n1cc(NC(=O)Nc2c(F)cccc2Cl)cn1  remaining activity (enzyme activity, inhibitor; 10 µM): 104%
O=C1NC(=O)c2cc(Nc3ccc(F)cc3)c(Nc3ccc(F)cc3)cc21  remaining signal (cell-free assay; 0.5 µM): 95.5%
CC(C)(C)c1nc2c(s1)c1nc(N)ncc1c1ccc(NS(=O)(=O)c3c(F)cccc3F)c(F)c12  remaining activity (enzyme activity, inhibitor, radiometric; 1 µM): 70%
Nc1ncnc2occ(-c3ccc(NC(=O)Nc4cc(C(F)(F)F)ccc4F)cc3)c12  remaining signal (cell-free assay, inhibitor; 20 µM): 0.8%
N#CCCc1ccc2c(c1)-c1[nH]c3ccc([N+](=O)[O-])cc3c1CC(=O)N2  remaining signal (cell-free assay; 0.5 µM): 78.6%
C[C@H](c1ccc(F)cc1)N(Cc1cccc(C(=O)O)c1)C(=O)c1cnc2ccccc2c1  remaining binding (cell-free assay, competition with immobilised ligand; 1 µM): 100%
COc1cc2ncnc(Nc3ccc(Oc4ccccc4)cc3C)c2cc1OC  inhibition (enzyme activity, inhibitor; 1 µM): 84%
O=C(NC[C@@H]1[C@H]2CN(C(=O)OCc3cc(C(F)(F)F)cc(C(F)(F)F)c3)C[C@@H]12)c1ccc2[nH]nnc2c1  remaining binding (cell-free assay, competition with immobilised ligand; 1 µM): 83%
O=C(Nc1cnn(-c2csc(C(=O)NC3COC3)c2)c1)Nc1c(F)cccc1Cl  remaining activity (enzyme activity, inhibitor; 5 µM): 105%
Cc1cc(-n2nc(Cc3cc(F)cc(C(F)(F)F)c3)nc2C)ccc1C(N)=O  remaining binding (cell-free assay, competition with immobilised ligand; 1 µM): 98%
CNC(=O)c1cc2c(Oc3ccc(NC(=O)C4(C(=O)Nc5ccc(F)cc5)CC4)cc3)ccnc2cc1OC  inhibition (enzyme activity, inhibitor, radiometric; 1 µM): 97%
